Source: ChEMBL document CHEMBL5120910, “Small-Molecule Gankyrin Inhibition as a Therapeutic Strategy for Breast and Lung Cancer” (J Med Chem, 2022)
Active and inactive are the calls of the source. The rule behind the calls is not given here.

Experiments:
A549 [1] = assay: Inhibition of gankyrin-proteasome protein-protein interaction in human A549 cells assessed as increase in phosphorylated p53 level at serine 15 residue at 0.12 to 1 uM measured after 48 hrs by Western blotting analysis; format: cell-based; conditions: dose 0.12-1 µM
Summary of the method: (§1)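 Cells in 10 cm dishes treated with varying concentrations (0.5% DMSO final) or DMSO only for 48 h. Lysed in RIPA with protease/phosphatase inhibitors on ice for 60 min. 15 μg protein resolved under reducing conditions, transferred to PVDF, and probed for p53, phospho-p53 S6/S15, Rb, gankyrin and cyclophilin. Detection by HRP-secondary ECL.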

A549 [2] = assay: Inhibition of gankyrin-proteasome protein-protein interaction in human A549 cells assessed as increase in phosphorylated p53 level at serine 6 residue at 0.12 to 1 uM measured after 48 hrs by Western blotting analysis; format: cell-based; conditions: dose 0.12-1 µM; summary of the method: as §1
[3] = Cytotoxicity against HEK293 cells assessed as cell growth inhibition measured after 72 hrs by MTT assay; format: toxicity, cell-based; conditions: human
Summary of the method: (§2)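 Cells seeded at 2.5 × 10^4 cells/well, allowed 24 h before dosing, then exposed to increasing concentrations (0.5% DMSO final) for 72 h at 37 °C, 5% CO2. MTT added at 1 mg/mL final in complete media for 2 h, formazan dissolved in DMSO, absorbance read at 570 nm. 6–8 repeats per treatment; IC50 from concentration–response fit.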

A549 [4] = assay: Antiproliferative activity against human A549 cells assessed as cell growth inhibition measured after 72 hrs by MTT assay; format: functional, cell-based; conditions: A549, 72 h; summary of the method: as §2
[5] = target: T1, 26S proteasome non-ATPase regulatory subunit 10 (Homo sapiens) (UniProt O75832); assay: Binding affinity to gankyrin (unknown origin) assessed as change in melting temperature at 300 uM by SYPRO orange staining based thermal shift assay
T1 sequence (whole entry): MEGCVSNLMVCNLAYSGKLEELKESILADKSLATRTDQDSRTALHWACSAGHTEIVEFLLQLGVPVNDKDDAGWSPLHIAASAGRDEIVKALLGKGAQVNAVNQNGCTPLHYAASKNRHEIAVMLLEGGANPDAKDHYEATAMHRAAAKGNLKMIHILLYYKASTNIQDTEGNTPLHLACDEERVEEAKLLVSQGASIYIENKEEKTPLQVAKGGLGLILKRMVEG

[6] = target: T1, 26S proteasome non-ATPase regulatory subunit 10 (Homo sapiens); assay: Binding affinity to gankyrin (unknown origin) expressed in Escherichia coli BL21 (DE3) expression system assessed as decrease in thermal denaturation at 1.5 uM measured at 5 to 90 degreeC by circular dichroism spectropolarimeter analysis
Summary of the method: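 Recombinant His-tagged gankyrin expressed in E. coli BL21(DE3) Codon+RIL (IPTG 1 mM, 25 °C, ~5 h) and purified by Ni2+-IMAC. Thermal denaturation followed by CD at 217 nm over 5–90 °C with compound at 1.5 μM.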

[7] = Metabolic stability in human liver microsomes assessed as compound remaining preincubated for 10 mins followed by NADPH addition measured after 60 mins by HPLC analysis; format: ADME, Microsome; conditions: read-out: Stability
A549 [8] = assay: Inhibition of gankyrin-proteasome protein-protein interaction in human A549 cells assessed as increase in phosphorylated p53 level at serine 15 residue at 0.04 to 0.33 uM measured after 48 hrs by Western blotting analysis; format: cell-based; conditions: dose 0.04-0.33 µM; summary of the method: as §1
[9] = target: T1, 26S proteasome non-ATPase regulatory subunit 10 (Homo sapiens); assay: Binding affinity to gankyrin (unknown origin) expressed in Escherichia coli BL21 (DE3) expression system assessed as formation of white precipitation of the compound at 1.5 uM
A549 [10] = assay: Inhibition of gankyrin-proteasome protein-protein interaction in human A549 cells assessed as increase in phosphorylated p53 level at serine 6 residue at 0.04 to 0.33 uM measured after 48 hrs by Western blotting analysis; format: cell-based; conditions: dose 0.04-0.33 µM; summary of the method: as §1
MDA-MB-231 = assay: Antiproliferative activity against human MDA-MB-231 cells assessed as cell growth inhibition measured after 72 hrs by MTT assay; format: functional, cell-based; conditions: MDA-MB-231, 72 h; summary of the method: as §2
A549 [11] = assay: Antitumor activity in human A549 cells cultured as 3D spheroids assessed as fold decrease in spheroid volume at 2.5 uM measured up to 15 days by inverted microscopic analysis; format: functional; conditions: time <= 15 day
Summary of the method: (§3)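 Spheroids formed from 2000 cells/well in ultra-low attachment U-bottom wells over 3 days, then given a single dose on day 3. Half the media was replenished every 3 days. Transmitted-light images were taken through day 15, and spheroid volume was computed from images and expressed as fold-difference. Mean ± SD, n = 8; unpaired t-test.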

A549 [12] = assay: Inhibition of gankyrin-proteasome protein-protein interaction in human A549 cells assessed as increase in phosphorylated p53 level at serine 6 residue at 0.60 to 5 uM measured after 48 hrs by Western blotting analysis; format: cell-based; conditions: dose 0.6-5 µM; summary of the method: as §1
A549 [13] = assay: Antitumor activity against human A549 cells tumor spheroids assessed as decrease in live cells by measuring green fluorescence intensity measured at 15 days by calcein AM staining based fluorescence microscopic analysis; format: functional, cell-based; conditions: dose 0.15-5 µM, time 15.0 day, DDE = dose-dependent effect
Summary of the method: (§4)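 Live/dead staining of 3D spheroids at day 15 after single-dose treatment: media replaced by kit reagent with calcein AM (live, green) and EthD-III (dead, red), 30 min in dark at room temperature, imaged at 4X by fluorescence microscopy. Mean ± SD, n = 4; unpaired Student's t-test.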

A549 [14] = assay: Antitumor activity in human A549 cells cultured as 3D spheroids assessed as fold decrease in spheroid volume at 5 uM measured up to 15 days by inverted microscopic analysis; format: functional; conditions: time <= 15 day; summary of the method: as §3
A549 [15] = assay: Antitumor activity against human A549 cells tumor spheroids assessed as increase in dead cells by measuring red fluorescence intensity measured at 15 days by EthD-III staining based fluorescence microscopic analysis; format: functional, cell-based; conditions: dose 0.15-5 µM, time 15.0 day, DDE = dose-dependent effect; summary of the method: as §4
[16] = target: T1, 26S proteasome non-ATPase regulatory subunit 10 (Homo sapiens); assay: Binding affinity to gankyrin in human A549 cells assessed as decrease in thermal stability at 0.3 uM incubated for 48 hrs followed by heat treatment at 50 to 65 degreeC by CETSA; format: cell-based
Summary of the method: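 CETSA: cells treated with compound for 48 h, then heated across a temperature range. Soluble gankyrin was detected by western blot and melt curves were constructed. Mean ± SD, n = 3.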

A549 [17] = assay: Antitumor activity in human A549 cells cultured as 3D spheroids assessed as fold decrease in spheroid volume at 0.30 uM measured up to 15 days by inverted microscopic analysis; format: functional; conditions: dose 0.3 µM; time <= 15 day; summary of the method: as §3
A549 [18] = assay: Induction of cell cycle arrest in human A549 cells assessed as decrease in cell accumulation at S phase at 0.3 uM measured after 72 hrs by propidium iodide staining based flow cytometry analysis; format: functional
Summary of the method: (§5)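 Cells in 10 cm dishes treated for 72 h (0.1% DMSO final; DMSO-only control). Harvested in cold PBS, fixed in 70% ethanol at −20 °C overnight, stained with PI for 40 min at 37 °C, then analysed by flow/imaging cytometry for G0/G1, S and G2/M fractions. Mean ± SD, n = 3.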

A549 [19] = assay: Antitumor activity in human A549 cells cultured as 3D spheroids assessed as fold decrease in spheroid volume at 0.15 uM measured up to 15 days by inverted microscopic analysis; format: functional; conditions: time <= 15 day; summary of the method: as §3
A549 [20] = assay: Induction of cell cycle arrest in human A549 cells assessed as decrease in cell accumulation at G2/M phase at 0.3 uM measured after 72 hrs by propidium iodide staining based flow cytometry analysis; format: functional; summary of the method: as §5
A549 [21] = assay: Inhibition of colony formation in human A549 cells at 0.3 uM incubated for 48 hrs followed by replacement of fresh media every alternative day measured after 7 days by crystal violet staining based clonogenic assay relative to control; values are per cent of control; conditions: A549, 48 h
A549 [22] = assay: Induction of cell cycle arrest in human A549 cells assessed as increase in cell accumulation at G0/G1 phase at 0.3 uM measured after 72 hrs by propidium iodide staining based flow cytometry analysis; format: functional; summary of the method: as §5
A549 [23] = assay: Antitumor activity in human A549 cells cultured as 3D spheroids assessed as fold decrease in spheroid volume at 0.5 uM measured up to 15 days by inverted microscopic analysis; format: functional; conditions: time <= 15 day; summary of the method: as §3
A549 [24] = assay: Inhibition of gankyrin-proteasome protein-protein interaction in human A549 cells assessed as increase in p53 level at 0.12 to 1 uM measured after 48 hrs by Western blotting analysis; format: cell-based; conditions: dose 0.12-1 µM; summary of the method: as §1
A549 [25] = assay: Colony formation in human A549 cells at 1 uM incubated for 48 hrs followed by replacement of fresh media every alternative day measured after 7 days by crystal violet staining based clonogenic assay relative to control; conditions: A549, 48 h
A549 [26] = assay: Antitumor activity in human A549 cells cultured as 3D spheroids assessed as fold decrease in spheroid volume at 1 uM measured up to 15 days by inverted microscopic analysis; format: functional; conditions: time <= 15 day; summary of the method: as §3
A549 [27] = assay: Inhibition of colony formation in human A549 cells at 0.5 uM incubated for 48 hrs followed by replacement of fresh media every alternative day measured after 7 days by crystal violet staining based clonogenic assay relative to control; values are per cent of control; conditions: A549, 48 h
A549 [28] = assay: Inhibition of gankyrin-proteasome protein-protein interaction in human A549 cells assessed as increase in Rb level at 0.12 to 1 uM measured after 48 hrs by Western blotting analysis; format: cell-based; conditions: dose 0.12-1 µM; summary of the method: as §1

IC50 (A549 [4])	Activity [5]	Activity [6]	remaining at 1 h [7]	Activity [9]	IC50 (MDA-MB-231)	Compound	Activity (A549 [1])	Activity (A549 [2])	IC50 at 72 h [3]	Activity (A549 [8])	Activity (A549 [10])	Activity (A549 [12])	Activity (A549 [13])	Activity (A549 [15])	further results
5.5 µM	Active	Active	73%	Active	83.2 µM	Cc1ccc(NC(=S)CCCn2cc(-c3ccc(C(F)(F)F)cc3)nn2)cc1	Active	Active	> 100 µM	Active	Active	Active	Dde	Dde	fold change (FC) (A549 [11]): 3.3; fold change (FC) (A549 [14]): 3.5
0.33 µM	Active	Active	87%	–	> 100 µM	COC(=O)c1ccc(-c2cn(CCCC(=O)Nc3ccc(-c4ccccc4)cc3)nn2)cc1	Active	Active	> 100 µM	Active	Active	Active	Dde	Dde	Activity [16]: Active; fold change (FC) (A549 [17]): 2.4; Activity (A549 [18]): Active; fold change (FC) (A549 [19]): 3.6; Activity (A549 [20]): Active; growth, % of control at 0.3 µM (A549 [21]): 44.6%; Activity (A549 [22]): Active
1 µM	Active	Active	80%	Active	> 100 µM	FC(F)(F)c1ccc(-c2cn(CCCC(=S)Nc3ccc(-c4ccccc4)cc3)nn2)cc1	–	Active	> 100 µM	–	Active	Active	Dde	Dde	fold change (FC) (A549 [23]): 3.8; Activity (A549 [24]): Active; growth, % of control at 1 µM (A549 [25]): 61.4%; fold change (FC) (A549 [26]): 4; growth, % of control at 0.5 µM (A549 [27]): 83.8%; Activity (A549 [28]): Active
